Activity calls are given as the source filed them. No cut-off for these calls is given here.
Assays:
[1] = biological target: T1, Broad substrate specificity ATP-binding cassette transporter ABCG2 (Homo sapiens, UniProt Q9UNQ0); experiment: Inhibition of human C-terminal GFP-tagged ABCG2 expressed in MDCK2 cells using pheophorbide A as substrate preincubated for 20 mins followed by substrate addition measured after 120 mins by flow cytometry; assay type: cell-based, MDCK-II
T1 sequence (Q9UNQ0 whole entry): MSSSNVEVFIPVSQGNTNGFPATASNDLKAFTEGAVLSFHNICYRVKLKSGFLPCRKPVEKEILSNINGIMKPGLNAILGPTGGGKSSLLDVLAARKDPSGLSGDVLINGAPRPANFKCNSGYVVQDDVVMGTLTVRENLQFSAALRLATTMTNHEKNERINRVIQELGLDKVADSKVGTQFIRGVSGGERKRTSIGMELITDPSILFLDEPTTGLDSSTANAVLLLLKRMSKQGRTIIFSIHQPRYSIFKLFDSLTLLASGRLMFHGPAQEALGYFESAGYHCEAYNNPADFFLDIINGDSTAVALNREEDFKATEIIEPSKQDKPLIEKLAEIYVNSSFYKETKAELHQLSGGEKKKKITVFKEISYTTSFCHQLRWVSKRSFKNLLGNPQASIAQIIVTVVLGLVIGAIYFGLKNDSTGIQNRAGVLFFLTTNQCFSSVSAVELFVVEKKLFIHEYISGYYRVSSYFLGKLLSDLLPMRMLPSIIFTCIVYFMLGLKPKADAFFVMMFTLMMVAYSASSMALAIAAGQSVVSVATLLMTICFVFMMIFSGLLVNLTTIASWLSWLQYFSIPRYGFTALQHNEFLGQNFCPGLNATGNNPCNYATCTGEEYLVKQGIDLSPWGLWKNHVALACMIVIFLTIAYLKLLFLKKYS
Method in brief: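 MDCK II BCRP cells, about 45,000/well in KHB, preincubated with compound for 20 min at 37 °C, 5% CO2. Pheophorbide A added (5 µM solution), then 120 min to steady state. Flow cytometry: excitation 488 nm, emission >670 nm (FL3); GFP in FL1. IC50 from 4-parameter logistic fit; duplicates.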

[2] = Cytotoxicity against MDCK2 cells assessed as reduction in cell viability after 72 hrs by MTT assay; assay type: cell-based, Canis lupus familiaris, MDCK-II; settings: dog
Method in brief: (§1)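 Seeding 3 x 10³ cells/well, 6 h attachment at 37 °C, 5% CO2, then compound for 72 h. Controls: 10% DMSO (positive), medium (negative). MTT 5 mg/ml stock for 1 h; formazan in DMSO; A570, background 690 nm. Normalized to control; GI50 from variable-slope sigmoidal fit.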

[3] = system: ABCG2; experiment: Therapeutic ratio of GI50 for MDCK2 cells expressing human C-terminal GFP-tagged ABCG2 to IC50 for human C-terminal GFP-tagged ABCG2 expressed in MDCK2 cells; assay type: ADME, cell-based; settings: dog, read-out: TI
Method in brief: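 Ratio of GI50 from a 72 h MTT assay in MDCK II BCRP cells to IC50 from the pheophorbide A assay in the same cells.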

[4] = biological target: ATP-dependent translocase ABCB1 (Homo sapiens, UniProt P08183); experiment: Inhibition of ABCB1 in human A2780/ADR cells incubated for 30 mins measured up to 3600 secs with time intervals of 60 secs by calcein accumulation assay; assay type: cell-based
[5] = biological target: T1, Broad substrate specificity ATP-binding cassette transporter ABCG2; experiment: Inhibition of vanadate-sensitive ATPase activity of recombinant human ABCG2 expressed in baculovirus infected Sf9 cell membrane assessed as decrease in inorganic phosphate production at 1 uM after 20 mins by colorimetry; settings: sf9, 20 min
Method in brief: (§2)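 Sf9 membranes from cells infected with baculovirus carrying human wild-type ABCG2, cholesterol-loaded; protein by BCA. Buffer: 40 mM MOPS-Tris pH 7.0, 50 mM KCl, 2 mM DTT, 500 µM EGTA-Tris, 5 mM azide, 1 mM ouabain, 10 µg protein. Reaction started with 3.3 mM MgATP, 20 min at 37 °C. Basal activity with 1 mM orthovanadate; 1 µM quercetin and 1 µM Ko143 as references. Pi by molybdate/ascorbate at 880 nm against K2HPO4 standard; triplicates.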

[6] = Cytotoxicity against MDCK2 cells expressing human C-terminal GFP-tagged ABCG2 assessed as reduction in cell viability after 72 hrs by MTT assay; assay type: ADME, cell-based, Canis lupus familiaris, MDCK-II; settings: dog; method in brief: as §1
[7] = Cytotoxicity against MDCK2 cells expressing human C-terminal GFP-tagged ABCG2 assessed as reduction in cell viability at 10 uM after 72 hrs by MTT assay; assay type: ADME, cell-based, Canis lupus familiaris; settings: dog, mdck-ii
[8] = Cytotoxicity against MDCK2 cells assessed as reduction in cell viability at 10 uM after 72 hrs by MTT assay; assay type: cell-based, Canis lupus familiaris; settings: dog, mdck-ii
[9] = system: ABCB1 (P-glycoprotein); experiment: Therapeutic ratio of GI50 for human A2780/ADR cells overexpressing ABCB1 to IC50 for ABCB1 in human A2780/ADR cells; assay type: ADME, cell-based; settings: read-out: TI
[10] = Cytotoxicity against human A2780 cells assessed as reduction in cell viability after 72 hrs by MTT assay; assay type: cell-based
Method in brief: (§3)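 MTT assay in A2780 and ABCB1-overexpressing doxorubicin-resistant A2780adr cells; A2780adr given 1 μM doxorubicin for one passage every 10 passages. 8 x 10³ cells/well, 6 h attachment, 72 h compound exposure at 37 °C, 5% CO2. MTT 1 h, DMSO solubilization, A570 with 690 nm background. Normalized data; GI50 by variable-Hill-slope sigmoidal regression.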

[11] = Cytotoxicity against human A2780/ADR cells overexpressing ABCB1 assessed as reduction in cell viability after 72 hrs by MTT assay; assay type: ADME, cell-based; method in brief: as §3
[12] = biological target: ABCB1 (P-glycoprotein) (Homo sapiens, UniProt P08183); experiment: Inhibition of ABCB1 in human A2780/ADR cells at 10 uM incubated for 30 mins measured up to 3600 secs with time intervals of 60 secs by calcein accumulation assay relative to cyclosporine A; assay type: cell-based; settings: probe calcein, read-out: Imax
Method in brief: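 A2780adr cells, about 30,000/well, preincubated with compound for 30 min. Calcein AM then added (1.25 µM solution); fluorescence (ex 485/em 520 nm) read every 60 s to 3600 s at 37 °C. […] IC50 by four-parameter logistic fit, variable slope.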

[13] = system: MDCK-II; experiment: Potentiation of SN-38-induced cytotoxicity in MDCK2 cells assessed as decrease in cell viability at 0.01 to 0.1 uM after 72 hrs by MTT assay; assay type: functional, cell-based; settings: Canis lupus familiaris
Method in brief: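 SN-38 dose-response curves in MDCK II BCRP cells (canine kidney line stably transfected with human ABCG2 C-terminally fused to GFP) and parental MDCK II wild-type cells. Modulator was present at a final 0.01 or 0.1 µM. Cells were seeded at 3 x 10³ per well, attached 6 h, then exposed 72 h. MTT was read at 570 nm minus 690 nm. Data were normalized and fitted with variable-slope sigmoidal regression.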

[14] = biological target: T1, Broad substrate specificity ATP-binding cassette transporter ABCG2; experiment: Induction of vanadate-sensitive ATPase activity of recombinant human ABCG2 expressed in baculovirus infected Sf9 cell membrane assessed as increase in inorganic phosphate production at >1 uM after 20 mins by colorimetry; settings: sf9, 20 min; method in brief: as §2
[15] = biological target: T1, Broad substrate specificity ATP-binding cassette transporter ABCG2; experiment: Inhibition of vanadate-sensitive ATPase activity of recombinant human ABCG2 expressed in baculovirus infected Sf9 cell membrane assessed as decrease in inorganic phosphate production up to 1 uM after 20 mins by colorimetry; settings: sf9, 20 min; method in brief: as §2
[16] = system: MCF7; experiment: Drug uptake in human MCF7 cells up to 60 mins by fluorescence spectroscopic analysis; assay type: ADME, cell-based; settings: mcf7, 1 h
Method in brief: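 Parental MCF-7 cells, 1 x 10^6 per 4.5 ml KHB, incubated with compound for varying times […]. After a KHB wash, intracellular fluorescence was read in a fluorescence spectrometer.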

[17] = biological target: T1, Broad substrate specificity ATP-binding cassette transporter ABCG2; experiment: Inhibition of ABCG2 in human MCF7/MX cells assessed as intracellular pheophorbide A accumulation at 10 uM after 2 hrs by confocal laser scanning microscopic analysis; assay type: cell-based
Method in brief: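 MCF-7 MX cells (ABCG2-overexpressing; 0.1 µM mitoxantrone every 10 passages) incubated with pheophorbide A together with compound for 2 h. Imaged by confocal laser scanning microscopy at 37 °C after replacing the medium with KHB.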

[18] = system: MCF7; experiment: Drug uptake in human MCF7 cells at 10 uM after 2 hrs by confocal laser scanning microscopic analysis; assay type: ADME, cell-based; settings: mcf7, 2 h
Method in brief: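 Parental MCF-7 cells, 1 x 10^5 seeded in dishes for 48 h to 50-60% confluence, then exposed to 10 µM compound for 2 h. Supernatant replaced with KHB; confocal imaging at 37 °C, excitation 405 nm, emission 425-475 nm.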

Chain of ATP-dependent translocase ABCB1 (P08183 whole entry): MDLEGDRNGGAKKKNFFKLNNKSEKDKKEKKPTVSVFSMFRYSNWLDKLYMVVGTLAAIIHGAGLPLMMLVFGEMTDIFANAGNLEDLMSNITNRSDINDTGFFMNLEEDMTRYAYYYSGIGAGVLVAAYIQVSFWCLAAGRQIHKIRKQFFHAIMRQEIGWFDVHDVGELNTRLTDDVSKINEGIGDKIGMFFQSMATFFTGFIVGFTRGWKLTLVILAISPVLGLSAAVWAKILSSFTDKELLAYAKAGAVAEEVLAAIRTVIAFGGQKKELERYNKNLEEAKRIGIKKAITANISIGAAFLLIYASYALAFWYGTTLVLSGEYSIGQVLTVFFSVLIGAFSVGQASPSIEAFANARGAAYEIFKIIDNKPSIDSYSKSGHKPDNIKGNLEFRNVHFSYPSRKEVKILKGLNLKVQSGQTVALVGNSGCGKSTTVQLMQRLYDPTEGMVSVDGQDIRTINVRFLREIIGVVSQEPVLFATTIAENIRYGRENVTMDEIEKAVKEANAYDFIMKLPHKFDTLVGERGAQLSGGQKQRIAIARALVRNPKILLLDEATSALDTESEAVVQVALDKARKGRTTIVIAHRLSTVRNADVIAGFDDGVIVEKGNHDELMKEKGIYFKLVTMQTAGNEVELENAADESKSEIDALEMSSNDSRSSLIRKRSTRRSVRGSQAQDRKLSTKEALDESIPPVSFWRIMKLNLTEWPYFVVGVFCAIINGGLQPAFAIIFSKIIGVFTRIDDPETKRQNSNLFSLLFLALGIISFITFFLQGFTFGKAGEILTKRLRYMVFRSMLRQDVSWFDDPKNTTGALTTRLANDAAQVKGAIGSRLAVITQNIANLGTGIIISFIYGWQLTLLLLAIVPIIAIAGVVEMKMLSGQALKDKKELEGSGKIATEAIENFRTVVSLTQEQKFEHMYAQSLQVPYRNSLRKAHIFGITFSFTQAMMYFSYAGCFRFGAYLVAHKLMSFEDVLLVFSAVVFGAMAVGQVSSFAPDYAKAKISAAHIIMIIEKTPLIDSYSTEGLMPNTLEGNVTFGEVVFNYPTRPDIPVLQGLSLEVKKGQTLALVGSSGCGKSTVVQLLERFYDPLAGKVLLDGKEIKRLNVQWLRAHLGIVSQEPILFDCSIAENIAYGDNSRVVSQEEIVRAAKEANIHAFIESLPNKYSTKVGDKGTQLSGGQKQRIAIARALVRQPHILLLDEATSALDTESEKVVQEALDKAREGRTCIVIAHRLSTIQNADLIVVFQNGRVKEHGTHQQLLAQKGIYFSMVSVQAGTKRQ
Chain of ABCB1 (P-glycoprotein) (Homo sapiens, UniProt P08183) (P08183 whole entry): as above

SMILES | IC50 [1] [nM] | GI50 at 72 h [2] [µM] | selectivity ratio [3] | IC50 [4] [µM] | GI50 at 72 h [6] [µM] | other results
COc1ccc(/C=C/C(=O)c2cccc(Nc3nc(-c4ccccc4)nc4ccccc34)c2)cc1OC | 460 |  |  |  |  | 
COc1ccc(/C=C/C(=O)c2cccc(Nc3ncnc4cc(OC)c(OC)cc34)c2)cc1 | 320 | 16.9 | 40 | 4.15 | 12.7 | inhibition (INH) [5]: Active
COc1cccc(/C=C/C(=O)c2ccc(Nc3nc(-c4ccccc4)nc4ccccc34)cc2)c1 | 880 |  |  | 32.1 |  | Activity [7]: Toxic; Activity [8]: Toxic
COc1ccc(/C=C/C(=O)c2cccc(Nc3ncnc4ccccc34)c2)cc1OC | 1300 | 3.42 | 4 | 0.42 | 5.14 | selectivity ratio [9]: 2; GI50 at 72 h [10]: 650 nM; GI50 at 72 h [11]: 700 nM; inhibition at 30 min, 10 µM [12]: 66%
COc1ccc(/C=C/C(=O)c2ccc(Nc3nc(-c4ccccc4)nc4ccccc34)cc2)cc1OC | 290 | 3.46 | 17 | 18.8 | 4.8 | Activity [7]: Toxic; Activity [8]: Toxic
O=C(/C=C/c1ccccc1)c1ccc(Nc2nc(-c3ccccc3)nc3ccccc23)cc1 | 920 |  |  |  |  | 
COc1ccc(/C=C/C(=O)c2cccc(Nc3nc(-c4ccc(OC)c(OC)c4)nc4ccccc34)c2)cc1 | 210 | 10.3 | 62 | 1.29 | 13.1 | selectivity ratio [9]: 3; GI50 at 72 h [10]: 4390 nM; GI50 at 72 h [11]: 3250 nM; inhibition at 30 min, 10 µM [12]: 70%
COc1ccc(/C=C/C(=O)c2ccc(Nc3nc(-c4ccccc4)nc4ccccc34)cc2)cc1 | 3550 |  |  |  |  | 
COc1cccc(/C=C/C(=O)c2cccc(Nc3nc(-c4ccccc4)nc4ccccc34)c2)c1 | 680 |  |  |  |  | Activity [7]: Toxic; Activity [8]: Toxic
COc1ccc(-c2nc(Nc3ccc(C(=O)/C=C/c4ccccc4)cc3)c3ccccc3n2)cc1OC | 1090 |  |  |  |  | 
COc1ccc(/C=C/C(=O)c2ccc(Nc3nc(-c4ccc(OC)c(OC)c4)nc4ccccc34)cc2)cc1 | 3130 |  |  |  |  | 
COc1ccc(/C=C/C(=O)c2cccc(Nc3nc(-c4ccc(OC)c(OC)c4)nc4ccccc34)c2)cc1OC | 600 | 12.6 | 18 | 0.48 | 10.9 | selectivity ratio [9]: 4; GI50 at 72 h [10]: 1980 nM; GI50 at 72 h [11]: 1710 nM; inhibition at 30 min, 10 µM [12]: 76%
COc1ccc(/C=C/C(=O)c2cccc(Nc3ncnc4ccccc34)c2)cc1 | 890 |  |  | 7.08 |  | 
COc1ccc2c3c([nH]c2c1)[C@H](CC(C)C)N1C(=O)[C@H](CCC(=O)OC(C)(C)C)NC(=O)[C@@H]1C3 |  | 10.9 |  |  | 11.1 | Activity [13]: Active
COc1ccc(/C=C/C(=O)c2ccc(Nc3ncnc4cc(OC)c(OC)cc34)cc2)cc1OC | 1230 |  |  |  |  | inhibition (INH) [5]: Active
COc1ccc(/C=C/C(=O)c2cccc(Nc3ncnc4cc(OC)c(OC)cc34)c2)cc1OC | 1710 | 6.14 | 7 | 0.86 | 11.5 | selectivity ratio [9]: 2; GI50 at 72 h [10]: 1350 nM; inhibition (INH) [5]: Active; GI50 at 72 h [11]: 1500 nM; inhibition at 30 min, 10 µM [12]: 68%
COc1cccc(/C=C/C(=O)c2ccc(Nc3nc(-c4ccc(OC)c(OC)c4)nc4ccccc34)cc2)c1 | 360 |  |  | 14.6 |  | 
COc1cccc(/C=C/C(=O)c2cccc(Nc3nc(-c4ccc(OC)c(OC)c4)nc4ccccc34)c2)c1 | 310 | 65.5 | 273 | 8.24 | 84.7 | 
COc1cccc(/C=C/C(=O)c2ccc(Nc3ncnc4ccccc34)cc2)c1 | 680 |  |  | 5.57 |  | Activity [7]: Toxic; Activity [8]: Toxic
COc1cccc(/C=C/C(=O)c2ccc(Nc3ncnc4cc(OC)c(OC)cc34)cc2)c1 | 390 |  |  | 7.55 |  | Activity [14]: Not Active; inhibition (INH) [5]: Active; inhibition (INH) [15]: Active
COc1ccc(/C=C/C(=O)c2cccc(Nc3nc(-c4ccccc4)nc4ccccc34)c2)cc1 | 970 |  |  |  |  | 
COc1ccc(/C=C/C(=O)c2ccc(Nc3ncnc4ccccc34)cc2)cc1OC | 840 |  |  | 2.34 |  | Drug uptake [16]: Active; inhibition (INH) [17]: Active; Drug uptake [18]: Active; inhibition at 30 min, 10 µM [12]: 61%
